From ChEMBL document CHEMBL1134324, “Chemosensitization of a multidrug-resistant Leishmania tropica line by new sesquiterpenes from Maytenus magellanica and Maytenus chubutensis” (J Med Chem, 2001)

What was measured:
Format in all cases: functional
Leishmania tropica [1] = experiment: Growth inhibition of MDR (DNM-R150) L. Tropica line at 15 uM concentration
Summary of the method: (§1)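 Daunomycin-resistant (DNM-R150) promastigotes, log phase, 3 × 10⁵ cells per well, co-exposed to 150 μM DNM plus sesquiterpene (DMSO stock diluted in medium; final DMSO ≤0.3%). Incubated 72 h at 28 °C in RPMI 1640-modified medium with 20% heat-inactivated FBS. MTT added for 4 h, formazan dissolved in 20% SDS, A540 read. %GI calculated relative to control cells given the same DNM without modulator.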

Leishmania tropica [2] = experiment: Growth inhibition of wild type L. Tropica parasite at 7.5 uM concentration
Summary of the method: (§2)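 Intrinsic toxicity assay on wild-type LRC clone promastigotes, log phase, 3 × 10⁵ cells per well, exposed to sesquiterpene without DNM (DMSO stock diluted in medium; final DMSO ≤0.3%). Incubated 72 h at 28 °C in RPMI 1640-modified medium with 20% FBS. Viability read by MTT (4 h, SDS solubilization, 540 nm). Survival is absorbance ratio to untreated control, expressed as %GI.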

Leishmania tropica [3] = experiment: Growth inhibition of wild type L. Tropica parasite at 30 uM concentration; summary of the method: as §2
Leishmania tropica [4] = experiment: Growth inhibition of MDR (DNM-R150) L. Tropica line at 7.5 uM concentration; summary of the method: as §1
Leishmania tropica [5] = experiment: Growth inhibition of wild type L. Tropica parasite at 15 uM concentration; summary of the method: as §2
Leishmania tropica [6] = experiment: Growth inhibition of MDR (DNM-R150) L. Tropica line at 30 uM concentration; summary of the method: as §1

## CC(=O)O[C@H]1[C@H](O)[C@@H](C)C23OC(C)(C)C(C[C@H](OC(=O)c4ccccc4)[C@]2(C)[C@H]1OC(=O)c1ccccc1)[C@H]3OC(C)=O (some centres undefined)
Leishmania tropica [1]
  inhibition: 54%
Leishmania tropica [2]
  inhibition: 0%
Leishmania tropica [3]
  inhibition: 11.7%
Leishmania tropica [4]
  inhibition: 32%
Leishmania tropica [5]
  inhibition: 3.5%
Leishmania tropica [6]
  inhibition: 77.5%

## CC(=O)O[C@@H]1[C@H](OC(=O)c2cccnc2)[C@@]2(C)[C@@H](OC(=O)c3ccccc3)[C@@H](OC(C)=O)C3CC2(OC3(C)C)[C@@](C)(O)[C@H]1OC(=O)c1ccccc1 (some centres undefined)
Leishmania tropica [1]
  inhibition: 44%
Leishmania tropica [2]
  inhibition: 0%
Leishmania tropica [3]
  inhibition: 19.7%
Leishmania tropica [4]
  inhibition: 21.4%
Leishmania tropica [5]
  inhibition: 12.9%
Leishmania tropica [6]
  inhibition: 69.7%

## CC(=O)O[C@H]1C[C@](C)(O)C23CC(C[C@H](OC(=O)/C=C/c4ccccc4)[C@]2(C)[C@H]1OC(=O)c1ccccc1)C(C)(C)O3 (some centres undefined)
Leishmania tropica [1]
  inhibition: 92.8%
Leishmania tropica [2]
  inhibition: 0%
Leishmania tropica [3]
  inhibition: 7.5%
Leishmania tropica [4]
  inhibition: 88.2%
Leishmania tropica [5]
  inhibition: 7.3%
Leishmania tropica [6]
  inhibition: 94.3%

## CC(=O)O[C@@H]1[C@H](OC(=O)c2ccccc2)[C@@]2(C)[C@@H](OC(=O)c3ccccc3)CC3[C@@H](OC(C)=O)C2(OC3(C)C)[C@@](C)(O)[C@H]1OC(=O)c1cccnc1 (some centres undefined)
Leishmania tropica [1]
  inhibition: 30.7%
Leishmania tropica [2]
  inhibition: 2.2%
Leishmania tropica [3]
  inhibition: 3.7%
Leishmania tropica [4]
  inhibition: 10%
Leishmania tropica [5]
  inhibition: 0.7%
Leishmania tropica [6]
  inhibition: 69.5%

## CC(=O)O[C@H]1C[C@](C)(O)C23CC(C[C@H](OC(=O)c4ccccc4)[C@]2(C)[C@H]1OC(=O)c1ccccc1)C(C)(C)O3 (some centres undefined)
Leishmania tropica [1]
  inhibition: 89.7%
Leishmania tropica [2]
  inhibition: 5.3%
Leishmania tropica [3]
  inhibition: 13.3%
Leishmania tropica [4]
  inhibition: 82%
Leishmania tropica [5]
  inhibition: 4.1%
Leishmania tropica [6]
  inhibition: 94%

## CC(=O)O[C@@H]1[C@H](OC(=O)c2ccccc2)[C@@]2(C)[C@@H](OC(=O)/C=C/c3ccccc3)C[C@H]3[C@@H](OC(C)=O)[C@]2(OC3(C)C)[C@@](C)(O)[C@H]1OC(=O)c1cccnc1
Leishmania tropica [1]
  inhibition: 13.5%
Leishmania tropica [2]
  inhibition: 1.5%
Leishmania tropica [3]
  inhibition: 1.9%
Leishmania tropica [4]
  inhibition: 7.3%
Leishmania tropica [5]
  inhibition: 1.5%
Leishmania tropica [6]
  inhibition: 45%

## CC(=O)O[C@@H]1[C@H](OC(=O)c2cccnc2)[C@@]2(C)[C@@H](OC(=O)c3ccccc3)[C@@H](OC(=O)c3ccccc3)C3CC2(OC3(C)C)[C@@](C)(O)[C@H]1OC(C)=O (some centres undefined)
Leishmania tropica [1]
  inhibition: 54%
Leishmania tropica [2]
  inhibition: 0.5%
Leishmania tropica [3]
  inhibition: 11%
Leishmania tropica [4]
  inhibition: 23.9%
Leishmania tropica [5]
  inhibition: 6%
Leishmania tropica [6]
  inhibition: 89%

## CC(=O)OC[C@]12[C@@H](OC(=O)c3ccccc3)CC3[C@@H](OC(=O)c4ccccc4)C1(OC3(C)C)[C@H](C)C[C@@H](OC(=O)c1cccnc1)[C@@H]2OC(C)=O (some centres undefined)
Leishmania tropica [1]
  inhibition: 87.9%
Leishmania tropica [2]
  inhibition: 11.5%
Leishmania tropica [3]
  inhibition: 35%
Leishmania tropica [4]
  inhibition: 83.7%
Leishmania tropica [5]
  inhibition: 27.5%
Leishmania tropica [6]
  inhibition: 93.7%

## CC(=O)O[C@@H]1[C@H](OC(=O)c2ccccc2)[C@@]2(C)[C@@H](OC(=O)c3ccccc3)[C@@H](OC(C)=O)C3CC2(OC3(C)C)[C@@](C)(O)[C@H]1OC(C)=O (some centres undefined)
Leishmania tropica [1]
  inhibition: 65%
Leishmania tropica [2]
  inhibition: 1.7%
Leishmania tropica [3]
  inhibition: 23%
Leishmania tropica [4]
  inhibition: 39%
Leishmania tropica [5]
  inhibition: 14.4%
Leishmania tropica [6]
  inhibition: 90%

## CC(=O)O[C@@H]1C2[C@H](OC(C)=O)[C@H](OC(=O)c3ccccc3)[C@]3(C)[C@@H](OC(=O)c4ccccc4)[C@H](OC(=O)c4cccnc4)C[C@@H](C)C13OC2(C)C (some centres undefined)
Leishmania tropica [1]
  inhibition: 79.3%
Leishmania tropica [2]
  inhibition: 1.7%
Leishmania tropica [3]
  inhibition: 13.3%
Leishmania tropica [4]
  inhibition: 42.2%
Leishmania tropica [5]
  inhibition: 13%
Leishmania tropica [6]
  inhibition: 94.5%

## CC(=O)OC[C@]12[C@@H](OC(=O)c3ccccc3)CC3[C@@H](OC(=O)c4ccccc4)C1(OC3(C)C)[C@@](C)(O)C[C@@H](OC(=O)c1cccnc1)[C@@H]2OC(C)=O (some centres undefined)
Leishmania tropica [1]
  inhibition: 91.3%
Leishmania tropica [2]
  inhibition: 8.2%
Leishmania tropica [3]
  inhibition: 45%
Leishmania tropica [4]
  inhibition: 80.7%
Leishmania tropica [5]
  inhibition: 25.8%
Leishmania tropica [6]
  inhibition: 94.8%

## CC(=O)O[C@@H]1[C@H](OC(=O)/C=C/c2ccccc2)[C@@]2(C)[C@@H](OC(=O)c3ccccc3)CC3CC2(OC3(C)C)[C@@](C)(O)[C@H]1OC(=O)c1cccnc1 (some centres undefined)
Leishmania tropica [1]
  inhibition: 90.3%
Leishmania tropica [2]
  inhibition: 2.5%
Leishmania tropica [3]
  inhibition: 7.5%
Leishmania tropica [4]
  inhibition: 82%
Leishmania tropica [5]
  inhibition: 3.7%
Leishmania tropica [6]
  inhibition: 94.7%

## CC(=O)O[C@@H]1[C@H](OC(=O)c2ccccc2)[C@@]2(C)[C@@H](OC(=O)c3ccccc3)[C@@H](OC(=O)c3ccccc3)C3CC2(OC3(C)C)[C@@](C)(O)[C@H]1OC(C)=O (some centres undefined)
Leishmania tropica [1]
  inhibition: 79%
Leishmania tropica [2]
  inhibition: 0.5%
Leishmania tropica [3]
  inhibition: 20.5%
Leishmania tropica [4]
  inhibition: 48.7%
Leishmania tropica [5]
  inhibition: 15.8%
Leishmania tropica [6]
  inhibition: 93%

## CC(=O)O[C@@H]1C2[C@H](OC(C)=O)[C@H](OC(=O)c3ccccc3)[C@]3(C)[C@@H](OC(=O)c4ccccc4)[C@H](OC(=O)c4ccccc4)C[C@](C)(O)C13OC2(C)C (some centres undefined)
Leishmania tropica [1]
  inhibition: 82.2%
Leishmania tropica [2]
  inhibition: 9.7%
Leishmania tropica [3]
  inhibition: 16.2%
Leishmania tropica [4]
  inhibition: 60.3%
Leishmania tropica [5]
  inhibition: 19.7%
Leishmania tropica [6]
  inhibition: 92%
